Data as given in ChEMBL document CHEMBL1140412, “F-18 stilbenes as PET imaging agents for detecting beta-amyloid plaques in the brain” (J Med Chem, 2005).

Tests used:
[1] = molecular target: Amyloid-beta precursor protein (Homo sapiens, UniProt P05067); assay: Inhibition constant for I-125-IMPY binding to amyloid plaques in Alzheimers disease brain homogenates; format: tissue-based
Procedure, shortened: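 Competition binding in pooled postmortem AD cortical homogenates (dissected gray/white matter, ~100 mg wet tissue/ml PBS pH 7.4; 20-50 μg per tube). [¹²⁵I]IMPY at 0.04-0.06 nM; inhibitors 10^-5-10^-10 M in PBS with 0.1% BSA. Nonspecific binding with 600 nM IMPY. Incubated 2 hr at 37°C, GF/B filtration, PBS washes, gamma counting. Ki from nonlinear regression.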

[2] = Biodistribution in ICR mouse skin 2 min. after iv injection of [18F]-compound in 0.1% bovine serum albumin solution, n = 3; format: ADME, organism-based, Zone of skin; conditions: in vivo
Procedure, shortened: (§1)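 Male ICR mice (22-25 g) under isoflurane anesthesia received 0.15 mL of 0.1% BSA solution containing 5-10 μCi [¹⁸F]tracer by tail-vein injection; n = 3 per time point. Killed by cervical dislocation, organs removed, weighed and gamma-counted. %dose/g derived from sample counts vs. diluted initial dose; blood total activity assumed as 7% of body weight. Mean ± SD.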

[3] = Biodistribution in ICR mouse brain 2 hr after iv injection of [18F]-compound in 0.1% bovine serum albumin solution, n = 3; format: ADME, organism-based; conditions: in vivo; procedure, shortened: as §1
[4] = Biodistribution in ICR mouse lung 30 min. after iv injection of [18F]-compound in 0.1% bovine serum albumin solution, n = 3; format: ADME, organism-based; conditions: in vivo, 0.5 h; procedure, shortened: as §1
[5] = Biodistribution in ICR mouse heart 1 hr after iv injection of [18F]-compound in 0.1% bovine serum albumin solution, n = 3; format: ADME, organism-based; conditions: in vivo; procedure, shortened: as §1
[6] = Biodistribution in ICR mouse kidney 2 hr after iv injection of [18F]-compound in 0.1% bovine serum albumin solution, n = 3; format: ADME, organism-based; conditions: in vivo; procedure, shortened: as §1
[7] = Biodistribution in ICR mouse skin 30 min. after iv injection of [18F]-compound in 0.1% bovine serum albumin solution, n = 3; format: ADME, organism-based, Zone of skin; conditions: in vivo, 0.5 h; procedure, shortened: as §1
[8] = Biodistribution in ICR mouse blood 30 min. after iv injection of [18F]-compound in 0.1% bovine serum albumin solution, n = 3; format: ADME, organism-based; conditions: in vivo, 0.5 h; procedure, shortened: as §1
[9] = Biodistribution in ICR mouse kidney 2 min. after iv injection of [18F]-compound in 0.1% bovine serum albumin solution, n = 3; format: ADME, organism-based; conditions: in vivo; procedure, shortened: as §1
[10] = Biodistribution in ICR mouse muscle 2 min. after iv injection of [18F]-compound in 0.1% bovine serum albumin solution, n = 3; format: ADME, organism-based, Muscle tissue; conditions: in vivo; procedure, shortened: as §1
[11] = Biodistribution in ICR mouse blood 1 hr after iv injection of [18F]-compound in 0.1% bovine serum albumin solution, n = 3; format: ADME, organism-based; conditions: in vivo; procedure, shortened: as §1
[12] = Biodistribution in ICR mouse lung 2 hr after iv injection of [18F]-compound in 0.1% bovine serum albumin solution, n = 3; format: ADME, organism-based; conditions: in vivo; procedure, shortened: as §1
[13] = Biodistribution in ICR mouse spleen 1 hr after iv injection of [18F]-compound in 0.1% bovine serum albumin solution, n = 3; format: ADME, organism-based; conditions: in vivo; procedure, shortened: as §1
[14] = Biodistribution in ICR mouse blood 2 min. after iv injection of [18F]-compound in 0.1% bovine serum albumin solution, n = 3; format: ADME, organism-based; conditions: in vivo; procedure, shortened: as §1
[15] = Biodistribution in ICR mouse liver 30 min. after iv injection of [18F]-compound in 0.1% bovine serum albumin solution, n = 3; format: ADME, organism-based; conditions: in vivo, 0.5 h; procedure, shortened: as §1
[16] = Biodistribution in ICR mouse liver 2 hr after iv injection of [18F]-compound in 0.1% bovine serum albumin solution, n = 3; format: ADME, organism-based; conditions: in vivo; procedure, shortened: as §1
[17] = Biodistribution in ICR mouse muscle 30 min. after iv injection of [18F]-compound in 0.1% bovine serum albumin solution, n = 3; format: ADME, organism-based, Muscle tissue; conditions: in vivo, 0.5 h; procedure, shortened: as §1
[18] = Biodistribution in ICR mouse heart 2 hr after iv injection of [18F]-compound in 0.1% bovine serum albumin solution, n = 3; format: ADME, organism-based; conditions: in vivo; procedure, shortened: as §1
[19] = Biodistribution in ICR mouse bone 2 min. after iv injection of [18F]-compound in 0.1% bovine serum albumin solution, n = 3; format: ADME, organism-based, Bone element; conditions: in vivo; procedure, shortened: as §1
[20] = Biodistribution in ICR mouse bone 30 min. after iv injection of [18F]-compound in 0.1% bovine serum albumin solution, n = 3; format: ADME, organism-based, Bone element; conditions: in vivo, 0.5 h; procedure, shortened: as §1
[21] = Biodistribution in ICR mouse heart 30 min. after iv injection of [18F]-compound in 0.1% bovine serum albumin solution, n = 3; format: ADME, organism-based; conditions: in vivo, 0.5 h; procedure, shortened: as §1
[22] = Biodistribution in ICR mouse heart 2 min. after iv injection of [18F]-compound in 0.1% bovine serum albumin solution, n = 3; format: ADME, organism-based; conditions: in vivo; procedure, shortened: as §1
[23] = Biodistribution in ICR mouse liver 2 min. after iv injection of [18F]-compound in 0.1% bovine serum albumin solution, n = 3; format: ADME, organism-based; conditions: in vivo; procedure, shortened: as §1
[24] = Biodistribution in ICR mouse brain 1 hr after iv injection of [18F]-compound in 0.1% bovine serum albumin solution, n = 3; format: ADME, organism-based; conditions: in vivo; procedure, shortened: as §1
[25] = Biodistribution in ICR mouse kidney 30 min. after iv injection of [18F]-compound in 0.1% bovine serum albumin solution, n = 3; format: ADME, organism-based; conditions: in vivo, 0.5 h; procedure, shortened: as §1
[26] = Biodistribution in ICR mouse bone 1 hr after iv injection of [18F]-compound in 0.1% bovine serum albumin solution, n = 3; format: ADME, organism-based, Bone element; conditions: in vivo; procedure, shortened: as §1
[27] = Biodistribution in ICR mouse lung 2 min. after iv injection of [18F]-compound in 0.1% bovine serum albumin solution, n = 3; format: ADME, organism-based; conditions: in vivo; procedure, shortened: as §1
[28] = Biodistribution in ICR mouse spleen 2 min. after iv injection of [18F]-compound in 0.1% bovine serum albumin solution, n = 3; format: ADME, organism-based; conditions: in vivo; procedure, shortened: as §1
[29] = Biodistribution in ICR mouse bone 2 hr after iv injection of [18F]-compound in 0.1% bovine serum albumin solution, n = 3; format: ADME, organism-based, Bone element; conditions: in vivo; procedure, shortened: as §1
[30] = Biodistribution in ICR mouse skin 1 hr after iv injection of [18F]-compound in 0.1% bovine serum albumin solution, n = 3; format: ADME, organism-based, Zone of skin; conditions: in vivo; procedure, shortened: as §1
[31] = Biodistribution in ICR mouse lung 1 hr after iv injection of [18F]-compound in 0.1% bovine serum albumin solution, n = 3; format: ADME, organism-based; conditions: in vivo; procedure, shortened: as §1
[32] = Biodistribution in ICR mouse skin 2 hr after iv injection of [18F]-compound in 0.1% bovine serum albumin solution, n = 3; format: ADME, organism-based, Zone of skin; conditions: in vivo; procedure, shortened: as §1
[33] = Biodistribution in ICR mouse kidney 1 hr after iv injection of [18F]-compound in 0.1% bovine serum albumin solution, n = 3; format: ADME, organism-based; conditions: in vivo; procedure, shortened: as §1
[34] = Biodistribution in ICR mouse brain 30 min. after iv injection of [18F]-compound in 0.1% bovine serum albumin solution, n = 3; format: ADME, organism-based; conditions: in vivo, 0.5 h; procedure, shortened: as §1
[35] = Biodistribution in ICR mouse muscle 1 hr after iv injection of [18F]-compound in 0.1% bovine serum albumin solution, n = 3; format: ADME, organism-based, Muscle tissue; conditions: in vivo; procedure, shortened: as §1
[36] = Biodistribution in ICR mouse muscle 2 hr after iv injection of [18F]-compound in 0.1% bovine serum albumin solution, n = 3; format: ADME, organism-based, Muscle tissue; conditions: in vivo; procedure, shortened: as §1
[37] = Biodistribution in ICR mouse blood 2 hr after iv injection of [18F]-compound in 0.1% bovine serum albumin solution, n = 3; format: ADME, organism-based; conditions: in vivo; procedure, shortened: as §1
[38] = Biodistribution in ICR mouse spleen 2 hr after iv injection of [18F]-compound in 0.1% bovine serum albumin solution, n = 3; format: ADME, organism-based; conditions: in vivo; procedure, shortened: as §1
[39] = Biodistribution in ICR mouse liver 1 hr after iv injection of [18F]-compound in 0.1% bovine serum albumin solution, n = 3; format: ADME, organism-based; conditions: in vivo; procedure, shortened: as §1
[40] = Biodistribution in ICR mouse brain 2 min. after iv injection of [18F]-compound in 0.1% bovine serum albumin solution, n = 3; format: ADME, organism-based; conditions: in vivo; procedure, shortened: as §1
[41] = Biodistribution in ICR mouse spleen 30 min. after iv injection of [18F]-compound in 0.1% bovine serum albumin solution, n = 3; format: ADME, organism-based; conditions: in vivo, 0.5 h; procedure, shortened: as §1

Sequence of Amyloid-beta precursor protein (P05067 whole entry): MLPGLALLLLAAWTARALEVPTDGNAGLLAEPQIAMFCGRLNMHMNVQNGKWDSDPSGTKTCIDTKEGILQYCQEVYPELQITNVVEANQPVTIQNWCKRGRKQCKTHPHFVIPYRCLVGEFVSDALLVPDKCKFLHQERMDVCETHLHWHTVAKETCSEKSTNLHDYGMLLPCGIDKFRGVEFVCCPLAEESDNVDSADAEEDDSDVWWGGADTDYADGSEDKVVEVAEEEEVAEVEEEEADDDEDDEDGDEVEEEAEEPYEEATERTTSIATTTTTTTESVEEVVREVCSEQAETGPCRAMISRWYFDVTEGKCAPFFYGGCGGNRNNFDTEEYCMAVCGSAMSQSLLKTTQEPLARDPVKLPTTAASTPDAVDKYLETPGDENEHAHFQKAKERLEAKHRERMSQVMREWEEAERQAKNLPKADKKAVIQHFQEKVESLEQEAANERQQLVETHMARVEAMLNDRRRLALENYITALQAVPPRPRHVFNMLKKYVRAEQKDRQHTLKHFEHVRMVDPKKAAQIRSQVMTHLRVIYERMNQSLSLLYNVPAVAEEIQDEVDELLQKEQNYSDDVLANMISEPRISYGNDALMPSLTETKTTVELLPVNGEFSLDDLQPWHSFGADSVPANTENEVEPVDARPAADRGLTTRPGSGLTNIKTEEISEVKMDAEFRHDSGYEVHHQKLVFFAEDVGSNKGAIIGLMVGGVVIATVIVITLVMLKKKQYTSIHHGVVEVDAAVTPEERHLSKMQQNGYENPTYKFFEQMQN

CNc1ccc(/C=C/c2ccc(OCC(CO)CO)cc2)cc1
Ki [1]: 32.5 nM

Nc1ccc(/C=C/c2ccc(OCC(CO)CF)cc2)cc1 (stereo not given)
Ki [1]: 15 nM

CN(C)c1ccc(/C=C/c2ccc(O)cc2)cc1
Ki [1]: 1.1 nM

CN(C)c1ccc(/C=C/c2ccc(OCC3COC(C)(C)OC3)cc2)cc1
Ki [1]: 59 nM

CNc1ccc(/C=C/c2ccc(OCC(CO)C[18F])cc2)cc1 (stereo not given)
Biodistribution [2]: 0.92 %Dose/g | Biodistribution [3]: 0.31 %Dose/g | Biodistribution [4]: 8.9 %Dose/g | Biodistribution [5]: 1.54 %Dose/g | Biodistribution [6]: 1.5 %Dose/g | Biodistribution [7]: 1.49 %Dose/g | Biodistribution [8]: 2.47 %Dose/g | Biodistribution [9]: 11.7 %Dose/g | Biodistribution [10]: 0.74 %Dose/g | Biodistribution [11]: 1.82 %Dose/g | Biodistribution [12]: 4.15 %Dose/g | Biodistribution [13]: 1.37 %Dose/g | Biodistribution [14]: 2.6 %Dose/g | Biodistribution [15]: 19.6 %Dose/g | Biodistribution [16]: 8.14 %Dose/g | Biodistribution [17]: 1.31 %Dose/g | Biodistribution [18]: 0.65 %Dose/g | Biodistribution [19]: 1.53 %Dose/g | Biodistribution [20]: 2.13 %Dose/g | Biodistribution [21]: 2.06 %Dose/g | Biodistribution [22]: 7.49 %Dose/g | Biodistribution [23]: 20.61 %Dose/g | Biodistribution [24]: 0.72 %Dose/g | Biodistribution [25]: 4.13 %Dose/g | Biodistribution [26]: 5.3 %Dose/g | Biodistribution [27]: 26.13 %Dose/g | Biodistribution [28]: 5.01 %Dose/g | Biodistribution [29]: 7.76 %Dose/g | Biodistribution [30]: 1.22 %Dose/g | Biodistribution [31]: 7.51 %Dose/g | Biodistribution [32]: 0.57 %Dose/g | Biodistribution [33]: 3.06 %Dose/g | Biodistribution [34]: 1.7 %Dose/g | Biodistribution [35]: 0.85 %Dose/g | Biodistribution [36]: 0.41 %Dose/g | Biodistribution [37]: 0.78 %Dose/g | Biodistribution [38]: 1.22 %Dose/g | Biodistribution [39]: 14.58 %Dose/g | Biodistribution [40]: 9.75 %Dose/g | Biodistribution [41]: 2.41 %Dose/g | Ki [1]: 5 nM
